Test results taken from paper PMC8586590 (Bioactive Materials, 2021).
pIC50: −log10 of the molar value.

Tests used:
[1] = assay type: in vivo, Balb/c nude mice; conditions: i.v., 3 mg/kg HCPT-equivalent
Procedure, shortened: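 Normal Balb/c nude mice (4–6 weeks, 16–19 g), six groups of five including saline, treated three times. Eye blood taken on days 1 and 5 after the third dose. For haematology, 300 μL into heparinised tubes; for biochemistry, 500 μL, centrifuged at 2500×g for 15 min and the supernatant used. Xenograft mice: body weight every three days and H&E of major organs at study end.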

[2] = test system: HepG2 3D multicellular spheroids; assay: Multicellular spheroid; assay type: cell-based; conditions: HepG2 MCSs, 100 μM, medium replaced every two days, 7 days, N=3
Procedure, shortened: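 HepG2 3D spheroids held in 100 μM formulation, with medium replaced every two days; drug-free medium served as control. Spheroid volume calculated as V = 4/3πr³ from the radius and expressed relative to each spheroid's day-0 volume. Mean ± SD, N = 3.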

HepG2-luci cells = assay: Lung metastasis model; assay type: in vivo, Balb/c nude mice; conditions: after 30 days, i.v., 3 mg/kg HCPT equivalent, four injections, N=5
Procedure, shortened: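 Balb/c nude mice (4–6 weeks, 20 ± 2 g) received 1 × 10⁶ HepG2-luci cells in 200 μL serum-free DMEM via the tail vein. Six days later (day 0) they were randomised into six groups of five and dosed i.v. at 3 mg/kg HCPT-equivalent on days 0, 3, 6 and 9. Study ended at day 30: lungs fixed in Bouin's for 24 h and photographed, then formalin-fixed paraffin sections stained with H&E.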

HepG2 cells = assay: Cell inhibition, MTT assay; assay type: cell-based; conditions: Homo sapiens, HepG2, 48 h

pIC50 (HepG2 cells): 6.08
SMILES: CC[C@@]1(O)C(=O)OCc2c1cc1n(c2=O)Cc2cc3cc(O)ccc3nc2-1 [HCPT, 10-hydroxycamptothecin]
blood parameters RBC, WBC, HGB, PLT (hematotoxicity) ([1]; three times, N=5): deteriorated
body weight during treatment ([1]; tumor-bearing mice): obvious weight loss
MCS volume relative to initial volume [2]: stable volume
bioluminescence signal of HepG2-luci cells in the lung (HepG2-luci cells): the strongest
